High-throughput results deposited in PubChem by several laboratories.
HGIII-sPLA2 inh: human group III sPLA2 inhibitors, primary screen, biochemical, QFRET, BODIPY PC-A2 liposome substrate; actives 0.56% (n = 370,000); QFRET BODIPY PC-A2 liposome hydrolysis, fluorescence; inhibition, % at 12.2 µM; AID 743126, 2013; Group 3 secretory phospholipase A2 (Homo sapiens), Q9NZ20;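 active means inhibition above mean plus 3 SD of compounds lying within the high and low control bounds, cut at about 19% in these data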
Target sequence (Q9NZ20 whole entry, looked up): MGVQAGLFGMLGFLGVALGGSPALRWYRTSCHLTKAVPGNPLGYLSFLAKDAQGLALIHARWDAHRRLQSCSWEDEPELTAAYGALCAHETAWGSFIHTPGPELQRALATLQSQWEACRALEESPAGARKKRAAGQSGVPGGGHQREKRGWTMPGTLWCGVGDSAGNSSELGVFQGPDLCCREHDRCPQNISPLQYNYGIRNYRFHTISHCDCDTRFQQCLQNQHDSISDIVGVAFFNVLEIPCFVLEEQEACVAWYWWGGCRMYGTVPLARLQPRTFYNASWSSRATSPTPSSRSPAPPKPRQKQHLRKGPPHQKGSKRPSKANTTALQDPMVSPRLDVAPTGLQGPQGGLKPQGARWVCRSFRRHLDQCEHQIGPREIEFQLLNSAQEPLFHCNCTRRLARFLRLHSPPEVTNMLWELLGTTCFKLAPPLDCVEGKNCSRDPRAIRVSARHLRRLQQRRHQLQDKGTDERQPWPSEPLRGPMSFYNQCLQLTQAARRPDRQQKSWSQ
Arrestin-AP2 inh: inhibitors of beta-arrestin/AP2 binding, primary screen, biochemical, GPCR trafficking, flow cytometry. beta-arrestin 1 C-terminal peptide binding to AP2 beta2-adaptin appendage (human). actives 0.31% (n = 340,000). FITC-arrestin peptide / GST-AP2 beads; AP2 beta2 appendage carries R879A mutation. inhibition, % at 10 µM;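 active means inhibition above a set limit, near 3 SD of compounds lacking own fluorescence, cut at about 54% in these data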
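Assay system: GST-AP2 R879A bound to glutathione beads, E. coli-expressed; Medium: PBS with 0.05% Tween 20 and 0.1% BSA; Also added: fluorescein-tagged arrestin peptide at 50 nM final; Timing: 12 min plus 1 h, RT; Measured by: flow cytometry, FL1 (488/535 nm); Evaluation: percent drop in bead-associated FITC signal.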
CendR NRP1 mod: modulators of CendR peptide binding to NRP-1, primary screen, biochemical, fluorescence polarization, uHTS | Neuropilin-1 (Homo sapiens), O14786 | FAM-RPARPAR peptide binding to NRP-1 | inhibition, % at 25 µM | actives 0.85% (n = 360,000) | AID 602438, 2012;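 active means inhibition or corrected inhibition above about 18%, plus a signal ratio from 0.5 to 1.5, limit read from the data, passing the limit was not always enough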
Hep lipid drop: inhibitors of hepatocyte lipid droplet formation, primary screen, imaging, high-throughput imaging, BODIPY stain. AML12 mouse hepatocytes, oleate lipid droplets. inhibition, % at 6.5 µM. actives 0.4% (n = 240,000). AID 1656, 2009;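 active means lipid droplet intensity inhibited by at least 50%, with more than 500 cells counted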
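System: AML12 hepatocytes (mouse). Probe or stimulus: oleic acid at 100 µM to induce lipid droplet formation. Times: overnight treatment with compound plus oleate. Detection: Image-based BODIPY and DAPI two-channel analysis. Evaluation: percent inhibition of filter-corrected integrated lipid droplet intensity per well.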
PfM18AAP inh-1: PfM18AAP inhibitors, malaria aminopeptidase, primary screen, biochemical, QFRET, recombinant enzyme; actives 1.2% (n = 290,000); M18 aspartyl aminopeptidase (Plasmodium falciparum 3D7); AID 1822, 2009; H-Glu-NHMec fluorogenic cleavage; inhibition, % at 7.35 µM;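 active means inhibition above the campaign mean inhibition over all tested compounds plus 3 SD, cut at about 28% in these data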
m5-HT2A agonist: mouse Htr2a agonists via beta-arrestin recruitment, primary screen, cell-based, luminescence. activation, % at 7.6 µM. CHO-K1 mHTR2A beta-arrestin complementation; percent of 30 µM serotonin response. 5-hydroxytryptamine receptor 2A (Mus musculus), P35363. actives 0.66% (n = 360,000);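 active means activation above a run cutoff, the mean activation of all tested compounds plus 3 SD, cut at about 14% in these data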
PfM18AAP inh-2: PfM18AAP inhibitors, malaria aminopeptidase, confirmation, biochemical, QFRET, recombinant enzyme, triplicate; H-Glu-NHMec fluorogenic cleavage; actives 28% (n = 2,400); inhibition, % at 7.35 µM; shares compounds with PfM18AAP inh-1;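 active means mean inhibition over replicate wells above the hit cutoff set for the earlier primary screen, cut at about 29% in these data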
CTSL1 confirm: cathepsin L1 inhibitors, retest, confirmation, counter-screen for PFM18AAP inhibitor project, biochemical, QFRET, triplicate; inhibition, % at 5.96 µM; 2,400 tested, under 10 active; purified cathepsin L1, Z-Leu-Arg-MCA fluorescence; shares compounds with PfM18AAP inh-1;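 active means average inhibition across replicates above the hit cutoff set in the earlier primary screen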
Hits are given with their value; . = inactive; / = not tested or not shown. An excerpt weighted towards active compounds, which were near 3.3% of everything screened.

SMILES	HGIII-sPLA2 inh	Arrestin-AP2 inh	CendR NRP1 mod	Hep lipid drop	PfM18AAP inh-1	m5-HT2A agonist	PfM18AAP inh-2	CTSL1 confirm
Cc1ccc(CN2CCN(/N=C/c3ccc(O)c(O)c3)CC2)cc1	.	.	.	/	63.7	.	37.8	.
CC(C)(C)C1CCSC2=NCCC[C@]2(c2ccccc2)C1 (stereo not given in full)	.	/	.	/	/	.	/	/
Cc1ccc(-n2nc3ccc(N)cc3n2)cc1Cl	.	.	.	.	32.4	.	.	.
Cc1ccc(N=Cc2cccc(O)c2O)c(C)c1	.	.	.	/	34.4	.	36.9	.
Cc1cc(NS(=O)(=O)c2ccc(Nc3nc(-c4ccc(O)cc4)cs3)cc2)no1	.	.	.	.	43	.	.	.
Cc1ccc(Nc2nc(-c3c(C)nc4ncccn34)cs2)cc1	.	.	.	/	.	.	/	/
O=C(NCC(=O)N1CCN(c2ccccc2O)CC1)c1ccco1	.	.	.	.	34	.	.	.
O=C(Nc1cccc(Cl)c1)N(CCN1CCOCC1)Cc1ccccc1F	.	.	.	.	71	.	.	.
CCc1nnc(N/N=C/c2ccc(N3CCC(C)CC3)c([N+](=O)[O-])c2)n1N	.	/	.	.	48.0	.	.	.
CSc1nc(O)c(Nc2ccccc2)c(=O)[nH]1	.	.	.	/	/	.	/	/
Cc1ccc(N2CC(C(=O)NCc3nnnn3-c3ccc(C)c(C)c3)CC2=O)cc1 (stereo not given)	.	.	.	.	.	.	/	/
C[C@@H]1CN([C@@H](C)CO)C(=O)CCCn2nncc2CO[C@H]1CN(C)S(=O)(=O)c1ccc(-n2cccn2)cc1	.	/	.	/	/	.	/	/
COc1cccc(NC(=O)C(OC(=O)/C=C/c2ccc3c(c2)OCO3)c2ccccc2)c1 (stereo not given)	.	.	.	.	32	.	.	.
CCCCCCCCN1C(=O)[C@H](CC(=O)NCC2CCCCC2)C[C@@]2(C(=O)OCC)CCC=C12	.	/	.	/	/	.	/	/
COCCN(C(=O)COC(=O)CC1CCCCC1)c1c(N)n(Cc2ccccc2)c(=O)[nH]c1=O	.	.	.	.	.	.	/	/
Cc1ccc(C(=O)NC(=S)Nn2cnnc2)cc1	.	.	.	.	84	.	60	.
COCCNC(=O)C(C)Oc1ccc(Cl)cc1Cl (stereo not given)	.	.	.	/	.	.	/	/
O=C(NC(=S)NNC(=O)c1ccco1)c1ccc(F)cc1	.	.	.	.	.	.	/	/
c1ccc(OCCCCN2CCCCC2)cc1	.	.	.	/	.	.	/	/
CCCCN1CCN(C2=Nc3ccccc3Sc3ccccc32)CC1	.	/	/	/	/	/	/	/
O=C(Nc1ccc(Oc2c(F)c(F)c(F)c(F)c2F)cc1)OC1CCN2Cc3ccccc3N=C12 (stereo not given)	/	.	.	.	.	.	/	/
CCc1nnc(NC(=O)CN2C(=O)/C(=C/c3cc(OC)c(OC)c(OC)c3)SC2=S)s1	.	.	.	.	33.1	.	.	.
N#C/C(=C\c1ccc(-c2ccccc2)o1)C(=O)Nn1cnnc1	.	.	.	/	63.3	.	54.3	.
Cc1ccc2c(c1)N(CC(=O)NCc1cccnc1)C(=O)CO2	.	.	.	.	81	.	.	.
Cc1ccc(NC(=O)c2sc(N)nc2-c2ccccc2)cc1C	.	.	.	.	.	.	/	/
Cc1cc(C(=O)Nn2cnnc2)ccc1[N+](=O)[O-]	.	.	.	.	46	.	51	.
Cc1ccc(CNc2ccc3c(c2)ncn3C(C)(C)C)cc1	.	.	.	.	33.1	.	.	.
